Measurements from ChEMBL document CHEMBL2146365, “Design and synthesis of EGFR dimerization inhibitors and evaluation of their potential in the treatment of psoriasis” (Bioorg Med Chem, 2012).
One block for each molecule: values may come before it. Activity calls are given as the source filed them. The calls are words filed in the database; no cut-off is given here.

How the values were obtained:
[1] = Growth inhibition of HPV-16 transformed human CCD-1106 cells after 72 hrs by MTT assay; format: functional; details: CCD-1106, 72 h
How it was run: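 Cells were seeded at 10,000 cells/well in keratinocyte serum-free medium with L-glutamine, bovine pituitary extract and EGF, at 37 °C under 5% CO2, and attached overnight. Eight drug concentrations were run with six in-plate replicates, DMSO <1%, for 72 h. MTT (0.5 mg/ml) was added for 2 h, formazan was dissolved in 90% isopropanol/10% DMSO and A590 was read. Growth is expressed relative to the untreated control.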

[2] = target: Epidermal growth factor receptor (Homo sapiens) (UniProt P00533); assay: Inhibition of EGFR-mediated ERK1 phosphorylation in HPV-16 transformed human CCD-1106 cells at 161.1 uM after 30 mins by densitometric analysis; format: cell-based
Epidermal growth factor receptor (Homo sapiens), sequence (P00533 whole entry): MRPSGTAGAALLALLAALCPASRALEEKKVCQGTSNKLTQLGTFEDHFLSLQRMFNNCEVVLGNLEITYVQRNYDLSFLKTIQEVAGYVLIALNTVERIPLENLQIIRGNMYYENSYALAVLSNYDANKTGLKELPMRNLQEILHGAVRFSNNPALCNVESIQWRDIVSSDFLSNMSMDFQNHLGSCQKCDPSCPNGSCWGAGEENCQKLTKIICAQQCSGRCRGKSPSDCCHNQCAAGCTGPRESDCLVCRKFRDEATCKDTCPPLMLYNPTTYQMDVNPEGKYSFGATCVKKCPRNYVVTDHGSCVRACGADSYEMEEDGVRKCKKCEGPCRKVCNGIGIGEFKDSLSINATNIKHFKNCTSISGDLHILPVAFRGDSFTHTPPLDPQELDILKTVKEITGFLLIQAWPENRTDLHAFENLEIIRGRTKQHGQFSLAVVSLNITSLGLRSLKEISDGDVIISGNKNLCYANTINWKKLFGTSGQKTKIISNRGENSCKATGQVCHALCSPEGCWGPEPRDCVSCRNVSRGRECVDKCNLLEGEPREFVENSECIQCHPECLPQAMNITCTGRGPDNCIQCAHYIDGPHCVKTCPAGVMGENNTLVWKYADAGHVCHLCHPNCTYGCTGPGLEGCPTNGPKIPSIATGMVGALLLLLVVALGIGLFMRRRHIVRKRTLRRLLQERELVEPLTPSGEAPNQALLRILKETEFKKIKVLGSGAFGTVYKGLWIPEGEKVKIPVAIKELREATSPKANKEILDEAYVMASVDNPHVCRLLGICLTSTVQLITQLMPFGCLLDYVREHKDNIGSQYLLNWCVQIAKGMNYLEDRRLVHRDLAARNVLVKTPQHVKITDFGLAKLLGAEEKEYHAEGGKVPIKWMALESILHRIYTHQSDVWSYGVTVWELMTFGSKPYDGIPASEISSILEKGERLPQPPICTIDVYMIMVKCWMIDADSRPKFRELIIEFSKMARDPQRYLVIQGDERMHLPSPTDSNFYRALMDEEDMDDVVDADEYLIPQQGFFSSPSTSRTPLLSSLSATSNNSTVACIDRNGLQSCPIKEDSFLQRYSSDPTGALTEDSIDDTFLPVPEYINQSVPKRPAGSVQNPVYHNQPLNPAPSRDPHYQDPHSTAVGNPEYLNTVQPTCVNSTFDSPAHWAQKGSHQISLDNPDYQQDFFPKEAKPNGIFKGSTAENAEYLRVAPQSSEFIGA
How it was run: (§1)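 CCD-1106 cells were treated with compound for 30 min at 37 °C, then stimulated with EGF. Lysates were separated by SDS-PAGE, blotted to nitrocellulose and blocked in 3% BSA/NaTT. Blots were probed with p-ERK (E-4) or p-p38 (D-8) antibodies, detected by ECL and quantified by densitometry.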

[3] = Antioxidant activity in bovine brain assessed as inhibition of iron-ascorbate-induced lipid peroxidation by thiobarbituric acid test; format: functional, tissue-based, Bos taurus
How it was run: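 Hit compounds were tested for inhibition of lipid peroxidation by the thiobarbituric acid (TBA) assay. Propyl gallate served as the standardizing positive control, tested at 100 µM.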

[4] = target: Epidermal growth factor receptor (Homo sapiens) (UniProt P00533); assay: Inhibition of phosphorylated EGFR dimerization in HPV-16 transformed human CCD-1106 cells at 134.5 uM after 30 mins by densitometric analysis; format: cell-based
How it was run: (§2)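 CCD-1106 cells were exposed to compounds for 30 min at 37 °C, then stimulated with EGF 50 ng/mL for 10 min. They were cross-linked with 2 mM BS3 for 30 min at room temperature and quenched with Tris (pH 7.5). Lysates were run on SDS-PAGE and immunoblotted for phospho-EGFR (Tyr1173) and total EGFR. The ~340 kDa dimer band was quantified by densitometry against the no-inhibitor control.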

[5] = target: Epidermal growth factor receptor (Homo sapiens) (UniProt P00533); assay: Inhibition of EGFR-mediated ERK1 phosphorylation in HPV-16 transformed human CCD-1106 cells at 153 uM after 30 mins by densitometric analysis; format: cell-based; how it was run: as §1
[6] = target: Epidermal growth factor receptor (Homo sapiens) (UniProt P00533); assay: Inhibition of EGFR-mediated ERK2 phosphorylation in HPV-16 transformed human CCD-1106 cells at 153 uM after 30 mins by densitometric analysis; format: cell-based; how it was run: as §1
[7] = target: Epidermal growth factor receptor (Homo sapiens) (UniProt P00533); assay: Inhibition of phosphorylated EGFR dimerization in HPV-16 transformed human CCD-1106 cells at 155.4 uM after 30 mins by densitometric analysis; format: cell-based; how it was run: as §2
[8] = target: Epidermal growth factor receptor (Homo sapiens) (UniProt P00533); assay: Inhibition of phosphorylated EGFR dimerization in HPV-16 transformed human CCD-1106 cells at 118.1 uM after 30 mins by densitometric analysis; format: cell-based; how it was run: as §2
[9] = target: Epidermal growth factor receptor (Homo sapiens) (UniProt P00533); assay: Inhibition of EGFR-mediated p38 phosphorylation in HPV-16 transformed human CCD-1106 cells at 111.8 uM after 30 mins by densitometric analysis; format: cell-based; how it was run: as §1
[10] = target: Epidermal growth factor receptor (Homo sapiens) (UniProt P00533); assay: Inhibition of EGFR-mediated ERK2 phosphorylation in HPV-16 transformed human CCD-1106 cells at 111.8 uM after 30 mins by densitometric analysis; format: cell-based; how it was run: as §1
[11] = target: Epidermal growth factor receptor (Homo sapiens) (UniProt P00533); assay: Inhibition of EGFR-mediated ERK1 phosphorylation in HPV-16 transformed human CCD-1106 cells at 111.8 uM after 30 mins by densitometric analysis; format: cell-based; how it was run: as §1
HaCaT [12] = assay: Cytotoxicity against human HaCaT cells assessed as cell viability after 24 hrs by MTT assay; format: functional; details: read-out: LD50 (the source's name)
How it was run: (§3)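 Cells were plated at 10,000/well, attached overnight, and exposed 6 or 24 h to eight drug concentrations with six in-plate replicates (DMSO <1%). MTT (0.5 mg/ml in PBS) was added for 2 h at 37 °C, then dissolved in 90% isopropanol/10% DMSO, and A590 was read. Values were corrected against untreated controls. LD₅₀ is reported as mean ± S.E.M., n = 3.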

THP-1 = assay: Growth inhibition of human THP1 cells after 72 hrs by Cell Titer 96 aqueous one solution assay; format: functional; details: THP-1, 72 h
How it was run: (§4)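 Cells were grown in RPMI with 10% FBS, 2 mM L-glutamine and penicillin/streptomycin. They were seeded at 10,000 cells/well in round-bottom plates and exposed to compounds for 72 h (eight concentrations, six replicates). Cell Titer 96 AQueous One reagent was then added for 3 h at 37 °C and absorbance was read at 492 nm. Values are means, n = 6.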

U-937 = assay: Growth inhibition of human U937 cells after 72 hrs by Cell Titer 96 aqueous one solution assay; format: functional; details: U-937, 72 h; how it was run: as §4
[13] = Cytotoxicity against HPV-16 transformed human CCD-1106 cells assessed as LDH release after 24 hrs by CYTOX-96 assay; format: functional; details: CCD-1106, 24 h, read-out: LD50 (the source's name)
How it was run: (§5)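 LDH release was read with the CytoTox 96 kit following the kit protocol after 6 or 24 h drug exposure. Cells were seeded at 10,000/well and attached overnight. Eight concentrations were run with six in-plate replicates; DMSO was <1% in all wells, with medium-only blanks. LD₅₀ is reported as mean ± S.E.M., n = 6. CCD-1106 were grown in supplemented keratinocyte SFM; HaCaT in DMEM/10% FBS.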

[14] = Cytotoxicity against HPV-16 transformed human CCD-1106 cells assessed as cell viability after 6 hrs by MTT assay; format: functional; details: CCD-1106, 6 h, read-out: LD50 (the source's name); how it was run: as §3
HaCaT [15] = assay: Cytotoxicity against human HaCaT cells assessed as LDH release after 6 hrs by CYTOX-96 assay; format: functional; details: read-out: LD50 (the source's name); how it was run: as §5
HaCaT [16] = assay: Cytotoxicity against human HaCaT cells assessed as cell viability after 6 hrs by MTT assay; format: functional; details: read-out: LD50 (the source's name); how it was run: as §3
HaCaT [17] = assay: Cytotoxicity against human HaCaT cells assessed as LDH release after 24 hrs by CYTOX-96 assay; format: functional; details: read-out: LD50 (the source's name); how it was run: as §5
[18] = target: Epidermal growth factor receptor (Homo sapiens) (UniProt P00533); assay: Inhibition of phosphorylated EGFR dimerization in HPV-16 transformed human CCD-1106 cells at 348.8 uM after 30 mins by densitometric analysis; format: cell-based; how it was run: as §2
[19] = Cytotoxicity against HPV-16 transformed human CCD-1106 cells assessed as cell viability after 24 hrs by MTT assay; format: functional; details: CCD-1106, 24 h, read-out: LD50 (the source's name); how it was run: as §3
[20] = Growth inhibition of human NHEK cells after 72 hrs by neutral red uptake assay; format: functional
How it was run: (§6)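 Neutral red uptake assay over 72 h. Cells were seeded at 10,000 cells/well and attached overnight, then exposed to eight concentrations with six replicates (DMSO <1%). CCD-1106 were grown in keratinocyte SFM with supplements. HaCaT were grown in DMEM with 10% FBS and 2 mM L-glutamine. NHEK (pooled adult) were grown in keratinocyte growth medium with supplement. Values are means, n = 6, against the untreated control.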

[21] = Cytotoxicity against HPV-16 transformed human CCD-1106 cells assessed as LDH release after 6 hrs by CYTOX-96 assay; format: functional; details: CCD-1106, 6 h, read-out: LD50 (the source's name); how it was run: as §5
HaCaT [22] = assay: Growth inhibition of human HaCaT cells after 72 hrs by neutral red uptake assay; format: functional; how it was run: as §6
[23] = Growth inhibition of HPV-16 transformed human CCD-1106 cells after 72 hrs by neutral red uptake assay; format: functional; details: CCD-1106, 72 h; how it was run: as §6

SMILES: CCOc1cc(/C=N\Nc2nc3c(c(=O)n(C)c(=O)n3C)n2Cc2ccc(C)cc2)cc(OCC)c1OCC
GI50 ([1]; read-out: GI50): 9.83 µM
GI50 ([1]; read-out: pGI50 (converted)): 10 µM

inhibition [2]: 12%
IC50 [3]: 400 µM
inhibition [4]: 47%
SMILES: CCOC(=O)C1=C(C)NC(C)=C(C(=O)OCC)C1c1ccc(-c2ccc(Br)cc2)o1
GI50 ([1]; read-out: GI50): 4.09 µM

SMILES: CCOc1cc(/C=N\Nc2nc3c(c(=O)n(C)c(=O)n3C)n2Cc2ccccc2OC)cc(OCC)c1OCC
GI50 ([1]; read-out: GI50): 5.16 µM
GI50 ([1]; read-out: pGI50 (converted)): 5.13 µM

SMILES: CCOc1cc(/C=N\Nc2nc3c(c(=O)n(C)c(=O)n3C)n2Cc2ccccc2[N+](=O)[O-])ccc1O
GI50 ([1]; read-out: GI50): 8.5 µM
GI50 ([1]; read-out: pGI50 (converted)): 8.51 µM

inhibition [5]: 28%
IC50 [3]: 46700 µM
inhibition [6]: 20%
inhibition [7]: 52%
SMILES: O=C(Nc1ccccc1C(=O)c1ccccc1)c1cc([N+](=O)[O-])cc([N+](=O)[O-])c1
GI50 ([1]; read-out: GI50): 123 µM

inhibition [8]: 42%
inhibition [9]: 12%
inhibition [10]: 19%
IC50 [3]: 1250 µM
inhibition [11]: 26%
SMILES: Cc1ccc(OCC(=O)N/N=C/c2c(OC(=O)c3ccccc3)ccc3ccccc23)cc1
GI50 ([1]; read-out: GI50): 9.33 µM

SMILES: O=C1c2c(O)cccc2Cc2cccc(O)c21 [ANTHRALIN]
CC50 (HaCaT [12]): 3 µM
GI50 (THP-1): 54 µM
GI50 (U-937): 5 µM
CC50 [13]: 442 µM
CC50 [14]: 53 µM
CC50 (HaCaT [15]): 10 µM
CC50 (HaCaT [16]): 3 µM
CC50 (HaCaT [17]): 3 µM
GI50 ([1]; read-out: GI50): 0.51 µM
inhibition [18]: inactive
CC50 [19]: 2 µM
GI50 [20]: 0.5 µM
CC50 [21]: 310 µM
GI50 (HaCaT [22]): 0.7 µM
GI50 [23]: 0.4 µM

SMILES: CCOc1cc(/C=N\Nc2nc3c(c(=O)n(C)c(=O)n3C)n2Cc2ccc(C)cc2)ccc1O
GI50 ([1]; read-out: GI50): 9.75 µM
GI50 ([1]; read-out: pGI50 (converted)): 9.77 µM

SMILES: CCOc1cc(/C=N\Nc2nc3c(c(=O)n(C)c(=O)n3C)n2Cc2ccccc2C(=O)O)ccc1O
GI50 ([1]; read-out: GI50): 178 µM
GI50 ([1]; read-out: pGI50 (converted)): 178 µM
